Active and inactive are the calls of the source. The rule behind the calls is not given here.

The record followed here is ChEMBL document CHEMBL1155879, “Identification and validation of human DNA ligase inhibitors using computer-aided drug design” (J Med Chem, 2008).

Series [1] in a line: Partition coefficient, log P of the compound. It is filed as physicochemical. The note with it: octanol/water.
The nature of series [2]: Growth inhibition of human MCF10A cells at 50 uM by MTT assay relative to control. It is filed as cell-based. The note with it: MCF-10A. In general terms: Tetrazolium dyes change colour on reduction, which living cells bring about.
Series [3] concerns the target T1, DNA ligase 1 (Homo sapiens, UniProt P18858). Put plainly: Inhibition of human recombinant DNA ligase 1 in presence of 0.1% Triton X-100 by fluorescence energy transfer-based DNA joining assay relative to control.
The next series deals with HCT-116. In words: Growth inhibition of human HCT116 cells at 50 uM by MTT assay relative to control. Format: functional, cell-based.
The target of series [4] is T1, DNA ligase 1. Put plainly: Inhibition of human recombinant DNA ligase 1 by radioactive gel-based ligation assay. The method in brief:
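A 25-mer and a 5′-[32P]-labeled 18-mer were annealed to a complementary 44-mer to give a centrally nicked duplex. Labeled substrate (0.5 pmol) and hLigI (0.02 pmol) in ligation buffer were incubated with varying inhibitor concentrations for 30 min at 25 °C. Products were resolved on gels, and IC50 was derived from the concentration-dependence.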

Series [5] has as its target T1, DNA ligase 1. Put plainly: Inhibition of human recombinant DNA ligase 1 at 100 uM by fluorescence energy transfer-based DNA joining assay relative to control. The method in brief:
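Fluorescence energy transfer joining of a nicked DNA substrate (10 pmol) by purified recombinant hLigI (0.25 pmol), run in duplicate with or without 100 µM candidate inhibitor.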

In the next series the test system is DNA. Put plainly: Inhibition of ethidium bromide binding to DNA at 100 uM.
Series [6] deals with T1, DNA ligase 1. Put plainly: Inhibition of human recombinant DNA ligase 1 using nicked DNA substrate by kinetic assay. The method in brief:
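Initial ligation rates were measured with hLigI (0.05 pmol) and fluorescent nicked DNA substrate (0.5–100 pmol) at various inhibitor concentrations. Ki came from Lineweaver–Burk double-reciprocal plots and curve fitting.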

T1 sequence (P18858 whole entry): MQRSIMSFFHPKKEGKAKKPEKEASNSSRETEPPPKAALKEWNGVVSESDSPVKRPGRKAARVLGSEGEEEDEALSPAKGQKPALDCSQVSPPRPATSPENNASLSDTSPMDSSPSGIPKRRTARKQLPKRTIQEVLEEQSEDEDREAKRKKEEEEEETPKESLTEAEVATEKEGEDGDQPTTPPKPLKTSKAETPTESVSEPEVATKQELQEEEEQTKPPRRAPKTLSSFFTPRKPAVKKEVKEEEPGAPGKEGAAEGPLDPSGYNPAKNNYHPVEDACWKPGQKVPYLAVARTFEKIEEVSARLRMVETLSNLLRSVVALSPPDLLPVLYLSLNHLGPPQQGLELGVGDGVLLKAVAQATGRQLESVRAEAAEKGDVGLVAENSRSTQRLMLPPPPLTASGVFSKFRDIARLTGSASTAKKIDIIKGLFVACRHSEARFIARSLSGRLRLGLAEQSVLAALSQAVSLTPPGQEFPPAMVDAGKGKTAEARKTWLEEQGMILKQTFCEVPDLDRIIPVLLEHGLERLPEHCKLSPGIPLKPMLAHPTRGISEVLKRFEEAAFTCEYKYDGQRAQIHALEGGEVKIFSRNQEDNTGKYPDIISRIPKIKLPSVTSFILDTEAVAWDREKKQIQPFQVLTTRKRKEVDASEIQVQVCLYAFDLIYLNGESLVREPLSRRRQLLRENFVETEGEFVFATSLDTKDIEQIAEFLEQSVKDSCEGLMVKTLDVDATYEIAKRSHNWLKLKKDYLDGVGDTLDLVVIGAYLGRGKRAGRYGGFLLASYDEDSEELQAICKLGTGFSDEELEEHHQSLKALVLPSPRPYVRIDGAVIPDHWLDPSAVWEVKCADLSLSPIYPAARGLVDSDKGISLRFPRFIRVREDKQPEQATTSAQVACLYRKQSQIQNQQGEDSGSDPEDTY

The term logP denotes the decadic logarithm of the partition coefficient of the neutral form, usually between octanol and water. What is called inhibition is the relative decrease from the control value, in per cent. The IC50 is the concentration needed to halve the response being measured. For `COc1ccc(-c2cnc3c(O)nc(O)nc3n2)cc1`, the logP in series [1] is 1.78. Besides, the growth inhibition in series [2] was found to be 70%; with HCT-116 it was 40%. The inhibition is 39% at DNA ligase 1 [3] (concentration not given here) and 52.5% at DNA ligase 1 [5]. In addition, at DNA ligase 1 [4], the IC50 came to 25 µM.
`NS(=O)(=O)c1ccc(CCNC(=O)CCS(=O)(=O)c2ccc(Br)cc2)cc1`: the logP in series [1] is 1.42. Further, the outcome on DNA ligase 1 [3] was Active. The IC50 at DNA ligase 1 [4] amounted to 8 µM. Besides, the inhibition at DNA ligase 1 [5] stood at 53.4%.
`O=c1[nH]ncc(N/N=C\c2ccc(O)c([N+](=O)[O-])c2)c1Cl` displayed a logP in series [1] of 4.84. In addition, the values for the growth inhibition (in series [2]; with HCT-116) were 70% and 40%, respectively. For the same compound, the result in the series on DNA was inactive. The IC50 on DNA ligase 1 [4] amounted to 12 µM. Besides, the inhibition at DNA ligase 1 [5] was determined as 59.8%.
`Cc1c(Br)cc(NCC(=O)N/N=C\c2cc([N+](=O)[O-])ccc2O)cc1Br`: the logP in series [1] was found to be 4.91. Further, the growth inhibition (in series [2]; in the series on HCT-116) was 70% throughout. The outcome in the series on DNA was inactive. The IC50 on DNA ligase 1 [4] was 8 µM. At DNA ligase 1 [5], the inhibition is 78.3%.
`Cc1oc(C(=O)O)cc1CSCc1cc(C(=O)O)c(C)o1` showed a logP in series [1] of 1.87. For the same compound, the outcome on DNA ligase 1 [3] was Active. Also, the IC50 on DNA ligase 1 [4] stood at 0.6 µM. Moreover, the inhibition at DNA ligase 1 [5] turned out to be 91%.
A word on the Ki: it is the equilibrium dissociation constant of an inhibitor or competing ligand from its target. For `O=C1Nc2c(C(=O)O)cccc2C1=O`, in series [1], the logP stood at 0.24. Further, the result at DNA ligase 1 [3] was Active. On DNA ligase 1 [6], the Ki is 4 µM. Moreover, the IC50 on DNA ligase 1 [4] was 4 µM. For the same compound, the inhibition at DNA ligase 1 [5] was 59.3%.
The compound `O=C(O)CSc1cc(Cl)c2nonc2c1[N+](=O)[O-]` had a logP in series [1] of 2.15. This compound also gave a growth inhibition in series [2] of 40%. The outcome at DNA ligase 1 [3] was Active. The IC50 at DNA ligase 1 [4] is 13 µM. Moreover, the inhibition on DNA ligase 1 [5] is 60.6%.
`CSc1ccc(C(=O)O)s1` showed a logP in series [1] of 1.92. Further, the result at DNA ligase 1 [3] was Active. Moreover, the IC50 at DNA ligase 1 [4] worked out at 10 µM. Also, the inhibition at DNA ligase 1 [5] was found to be 60.5%.
As to `O=C(c1ccc(O)cc1)c1ccccc1O`, in series [1], the log partition coefficient (logP) was found to be 3.04. The outcome at DNA ligase 1 [3] was Active. Also, at DNA ligase 1 [4], the IC50 turned out to be 25 µM. Moreover, the inhibition at DNA ligase 1 [5] was determined as 50.7%.
